Source: ChEMBL document CHEMBL1157791, “Discovery of GSK1070916, a potent and selective inhibitor of Aurora B/C kinase” (J Med Chem, 2010)
Active and inactive are the calls of the source. No cut-off for these calls is given here.

Key:
A549 [1] = test: Antiproliferative activity against human A549 cells after 6 to 7 days by celltiter-glo luminescence assay in absence of 70% human serum albumin; format: functional, cell-based
Aurora kinase B = Aurora kinase B (Homo sapiens, UniProt Q96GD4); test: Inhibition of human Aurora B by in vitro inhibition assay
Aurora kinase B, sequence (Q96GD4 whole entry): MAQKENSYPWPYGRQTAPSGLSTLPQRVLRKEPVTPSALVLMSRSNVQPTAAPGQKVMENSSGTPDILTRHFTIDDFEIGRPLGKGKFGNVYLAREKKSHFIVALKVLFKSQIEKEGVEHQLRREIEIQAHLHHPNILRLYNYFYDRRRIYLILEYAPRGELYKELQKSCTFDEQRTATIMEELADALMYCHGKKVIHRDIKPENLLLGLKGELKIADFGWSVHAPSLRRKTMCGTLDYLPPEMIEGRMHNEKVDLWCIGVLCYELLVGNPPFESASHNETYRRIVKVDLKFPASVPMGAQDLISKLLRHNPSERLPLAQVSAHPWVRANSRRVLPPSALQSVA

A549 [2] = test: Selectivity ratio of EC50 for human A549 cells in presence of 70% human serum albumin to EC50 for human A549 cells in absence of 70% human serum albumin; format: functional
Aurora kinase A = molecular target: T1, Aurora kinase A (Homo sapiens, UniProt O14965); test: Inhibition of human Aurora A
T1 sequence (O14965 whole entry): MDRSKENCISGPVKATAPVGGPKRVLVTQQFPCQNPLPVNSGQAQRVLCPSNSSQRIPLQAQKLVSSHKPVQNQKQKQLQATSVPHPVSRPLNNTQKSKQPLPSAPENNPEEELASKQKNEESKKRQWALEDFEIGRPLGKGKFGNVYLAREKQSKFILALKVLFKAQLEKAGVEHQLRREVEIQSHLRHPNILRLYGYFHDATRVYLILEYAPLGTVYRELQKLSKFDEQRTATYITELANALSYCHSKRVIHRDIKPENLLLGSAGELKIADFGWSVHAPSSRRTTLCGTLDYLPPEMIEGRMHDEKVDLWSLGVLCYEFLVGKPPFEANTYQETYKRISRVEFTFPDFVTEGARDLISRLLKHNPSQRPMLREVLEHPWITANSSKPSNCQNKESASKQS

Homo sapiens = species on record: Homo sapiens; test: Selectivity ratio of IC50 for human Aurora A to IC50 for human Aurora B
[3] = molecular target: Hepatocyte growth factor receptor (Homo sapiens, UniProt P08581); test: Inhibition of MET
Hepatocyte growth factor receptor, sequence (P08581 whole entry): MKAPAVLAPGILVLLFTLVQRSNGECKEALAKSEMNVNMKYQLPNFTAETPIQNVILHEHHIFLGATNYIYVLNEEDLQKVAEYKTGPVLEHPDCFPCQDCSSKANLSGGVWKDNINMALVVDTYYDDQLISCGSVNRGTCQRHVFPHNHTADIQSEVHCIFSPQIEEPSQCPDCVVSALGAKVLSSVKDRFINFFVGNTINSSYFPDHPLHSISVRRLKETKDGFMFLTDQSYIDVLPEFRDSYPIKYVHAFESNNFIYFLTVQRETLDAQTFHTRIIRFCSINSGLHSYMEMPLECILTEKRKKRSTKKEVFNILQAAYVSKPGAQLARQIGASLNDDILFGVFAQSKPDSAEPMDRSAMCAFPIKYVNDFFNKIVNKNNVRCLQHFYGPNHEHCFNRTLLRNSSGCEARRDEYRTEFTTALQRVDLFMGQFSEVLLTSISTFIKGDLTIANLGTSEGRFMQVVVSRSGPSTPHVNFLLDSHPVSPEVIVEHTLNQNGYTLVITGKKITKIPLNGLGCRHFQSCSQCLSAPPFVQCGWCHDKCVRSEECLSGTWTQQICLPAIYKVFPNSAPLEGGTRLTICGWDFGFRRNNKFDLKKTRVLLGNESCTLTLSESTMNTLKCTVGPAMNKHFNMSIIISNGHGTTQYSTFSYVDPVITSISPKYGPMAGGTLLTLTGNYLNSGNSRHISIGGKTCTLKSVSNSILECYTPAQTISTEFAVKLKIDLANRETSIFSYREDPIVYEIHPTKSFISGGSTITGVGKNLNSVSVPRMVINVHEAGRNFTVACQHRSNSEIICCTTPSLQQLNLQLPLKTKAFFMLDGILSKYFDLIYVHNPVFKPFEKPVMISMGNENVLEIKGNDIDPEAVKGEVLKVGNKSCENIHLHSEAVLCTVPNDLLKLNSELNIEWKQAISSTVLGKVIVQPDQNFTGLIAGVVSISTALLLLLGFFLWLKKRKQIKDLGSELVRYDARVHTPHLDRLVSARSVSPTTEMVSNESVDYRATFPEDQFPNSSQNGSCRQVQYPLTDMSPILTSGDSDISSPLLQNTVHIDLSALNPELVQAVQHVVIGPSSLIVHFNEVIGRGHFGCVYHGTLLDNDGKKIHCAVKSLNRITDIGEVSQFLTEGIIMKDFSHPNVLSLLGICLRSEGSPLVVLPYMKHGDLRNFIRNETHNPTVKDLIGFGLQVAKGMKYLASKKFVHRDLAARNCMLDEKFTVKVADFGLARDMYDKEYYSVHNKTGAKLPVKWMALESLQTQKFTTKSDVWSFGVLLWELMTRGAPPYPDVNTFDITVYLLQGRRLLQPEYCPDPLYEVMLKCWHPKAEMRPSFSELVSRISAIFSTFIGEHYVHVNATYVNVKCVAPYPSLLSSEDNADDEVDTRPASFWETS

[4] = Inhibition of ROCK
In short: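 Part of a 328 human protein and lipid kinase selectivity panel run as in vitro activity or binding assays.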

[5] = molecular target: Tyrosine-protein kinase Lck (Homo sapiens) (UniProt P06239); test: Inhibition of LCK
Tyrosine-protein kinase Lck (Homo sapiens), sequence (P06239 2-509 limits assumed): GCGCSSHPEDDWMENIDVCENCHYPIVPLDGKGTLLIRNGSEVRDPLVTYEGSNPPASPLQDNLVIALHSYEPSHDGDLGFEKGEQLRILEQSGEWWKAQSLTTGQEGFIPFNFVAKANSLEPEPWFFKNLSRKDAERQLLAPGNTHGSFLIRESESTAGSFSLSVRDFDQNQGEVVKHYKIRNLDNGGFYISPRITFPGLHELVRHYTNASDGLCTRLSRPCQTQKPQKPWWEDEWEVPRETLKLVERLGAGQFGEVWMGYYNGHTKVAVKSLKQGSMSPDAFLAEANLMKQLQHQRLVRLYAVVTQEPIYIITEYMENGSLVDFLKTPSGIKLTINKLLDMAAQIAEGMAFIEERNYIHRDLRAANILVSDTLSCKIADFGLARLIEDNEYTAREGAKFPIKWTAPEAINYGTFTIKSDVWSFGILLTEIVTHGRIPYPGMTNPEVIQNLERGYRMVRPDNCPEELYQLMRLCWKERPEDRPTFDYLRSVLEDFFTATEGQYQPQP

Aurora kinase C = molecular target: T2, Aurora kinase C (Homo sapiens, UniProt Q9UQB9); test: Competitive inhibition of Aurora C ATP binding site
T2 sequence (Q9UQB9 whole entry): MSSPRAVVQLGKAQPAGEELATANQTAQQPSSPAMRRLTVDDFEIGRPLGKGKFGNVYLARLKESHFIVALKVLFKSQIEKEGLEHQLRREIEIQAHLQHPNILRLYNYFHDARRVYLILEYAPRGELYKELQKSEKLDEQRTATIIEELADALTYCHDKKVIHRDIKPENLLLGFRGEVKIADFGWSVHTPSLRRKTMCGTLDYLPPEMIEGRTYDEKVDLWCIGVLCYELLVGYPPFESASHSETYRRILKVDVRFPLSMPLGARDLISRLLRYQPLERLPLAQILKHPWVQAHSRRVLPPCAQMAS

Compound	EC50 (A549 [1])	IC50 (Aurora kinase B)	Ratio EC50 (A549 [2])	IC50 (Aurora kinase A)	Ratio IC50 (Homo sapiens)	inhibition [3]	inhibition [4]	inhibition [5]	IC50 (Aurora kinase C)
CCn1cc(-c2ccnc3[nH]c(C(=O)NCCCN4CCN(C)CC4)cc23)c(-c2ccc(NC(=O)Nc3ccccc3)cc2)n1	638 nM	8 nM	10	228 nM					
O=C(Nc1ccccc1)Nc1ccc(-c2nn(CC3CCCO3)cc2-c2ccnc3[nH]ccc23)cc1 (configuration not stated)		97 nM		6190 nM					
CCn1cc(-c2ccnc3[nH]ccc23)c(-c2ccc(NC(=O)N(C)C)cc2)n1				> 10000 nM					
CC(C)(C)n1cc(-c2ccnc3[nH]ccc23)c(-c2ccc(NC(=O)Nc3ccccc3)cc2)n1	476 nM	50 nM		8160 nM					
CCn1cc(-c2ccnc3[nH]c(CNCCCN4CCN(C)CC4)cc23)c(-c2ccc(NC(=O)Nc3ccccc3)cc2)n1	> 20000 nM	83 nM	10	5110 nM					
CCNC(=O)Nc1ccc(-c2nn(CC)cc2-c2ccnc3[nH]c(-c4cccc(CN(C)C)c4)cc23)cc1	12 nM	3 nM		128 nM	42				
O=C(Nc1ccccc1)Nc1ccc(-c2nn(CC(O)CO)cc2-c2ccnc3[nH]ccc23)cc1 (configuration not stated)	9610 nM	1 nM		377 nM					
CCn1cc(-c2ccnc3[nH]c(CNCCO)cc23)c(-c2ccc(NC(=O)Nc3ccccc3)cc2)n1	18600 nM	46 nM	10	2820 nM					
CCn1cc(-c2ccnc3[nH]c(-c4ccc(NC(C)=O)cc4)cc23)c(-c2ccc(NC(=O)Nc3ccccc3)cc2)n1	110 nM	44 nM	10	62 nM					
CCn1cc(-c2ccnc3[nH]c(-c4cccc(CN5CCOCC5)c4)cc23)c(-c2ccc(NC(=O)N(C)C)cc2)n1	18 nM	4.7 nM		495 nM					
O=C(Nc1ccccc1)Nc1ccc(-c2nn(CCO)cc2-c2ccnc3[nH]ccc23)cc1	2630 nM	3 nM		792 nM					
CCn1ncc(-c2ccnc3[nH]ccc23)c1-c1ccc(NC(=O)Nc2ccccc2)cc1	1590 nM	25 nM		5600 nM					
CCn1cc(-c2ccnc3[nH]c(-c4ccc(CN5CCOCC5)cc4)cc23)c(-c2ccc(NC(=O)Nc3ccccc3)cc2)n1	17 nM	66 nM	10	59 nM					
CCn1cc(-c2ccnc3[nH]c(-c4cccc(NC(C)=O)c4)cc23)c(-c2ccc(NC(=O)Nc3ccccc3)cc2)n1	156 nM	44 nM	10	126 nM					
CCn1cc(-c2ccnc3[nH]c(C(=O)NCCN4CCN(C)CC4)cc23)c(-c2ccc(NC(=O)Nc3ccccc3)cc2)n1	417 nM	5 nM	10	203 nM					
CCNC(=O)Nc1ccc(-c2nn(CC)cc2-c2ccnc3[nH]c(-c4ccc(CN5CCCC5)cc4)cc23)cc1	8 nM	1.5 nM		42 nM					
CCn1cc(-c2ccnc3[nH]c(-c4cccc(CN(C)C)c4)cc23)c(-c2ccc(NC(=O)Nc3ccccc3)cc2)n1	14 nM	20 nM	10	53 nM	3	Active	Active	Active	
NC(=O)Cn1cc(-c2ccnc3[nH]ccc23)c(-c2ccc(NC(=O)Nc3ccccc3)cc2)n1	> 20000 nM	64 nM		5680 nM					
CCn1cc(-c2ccnc3[nH]c(-c4ccc(CN(C)C)cc4)cc23)c(-c2ccc(NC(=O)N(C)C)cc2)n1	6 nM	3.6 nM		514 nM	156				
CCn1cc(-c2ccnc3[nH]c(-c4ccc(CN5CCCC5)cc4)cc23)c(-c2ccc(NC(=O)N(C)C)cc2)n1	6 nM	4.5 nM		414 nM					
CC(C)(C)n1ncc(-c2ccnc3[nH]ccc23)c1-c1ccc(NC(=O)Nc2ccccc2)cc1	890 nM	40 nM		5770 nM					
CCN(CCCOc1ccc2c(Nc3cc(CC(=O)Nc4cccc(F)c4)n[nH]3)ncnc2c1)CCOP(=O)(O)O [BARASERTIB]									17 nM

Compound	EC50 (A549 [1])	IC50 (Aurora kinase B)	Ratio EC50 (A549 [2])	IC50 (Aurora kinase A)	Ratio IC50 (Homo sapiens)	inhibition [3]	inhibition [4]	inhibition [5]	IC50 (Aurora kinase C)
CCNC(=O)Nc1ccc(-c2nn(CC)cc2-c2ccnc3[nH]c(-c4ccc(CN(C)C)cc4)cc23)cc1	6 nM	1.7 nM		39 nM					
CCNC(=O)Nc1ccc(-c2nn(CC)cc2-c2ccnc3[nH]c(-c4cccc(CN5CCOCC5)c4)cc23)cc1	26 nM	5 nM		70 nM					
O=C(Nc1ccccc1)Nc1ccc(-c2nn(CCCO)cc2-c2ccnc3[nH]ccc23)cc1	779 nM	2 nM		969 nM					
CCn1cc(-c2ccnc3[nH]c(-c4ccc(CN(C)C)cc4)cc23)c(-c2ccc(NC(=O)Nc3ccccc3)cc2)n1	8 nM	23 nM	10	45 nM					
CCn1cc(-c2ccnc3[nH]c(-c4cc(CN(C)C)ccc4C)cc23)c(-c2ccc(NC(=O)Nc3ccccc3)cc2)n1	174 nM	60 nM	10	113 nM					
O=C(Nc1ccccc1)Nc1ccc(-c2nn(CC(=O)N3CCOCC3)cc2-c2ccnc3[nH]ccc23)cc1	> 20000 nM	85 nM		6810 nM					
CCn1cc(-c2ccnc3[nH]c(CNCCN4CCOCC4)cc23)c(-c2ccc(NC(=O)Nc3ccccc3)cc2)n1	2860 nM	22 nM	10	2440 nM					
O=C(Nc1ccccc1)Nc1ccc(-c2n[nH]cc2-c2ccnc3[nH]ccc23)cc1	12800 nM	32 nM		3850 nM					
CCn1cc(-c2ccnc3[nH]c(C(=O)NCCN4CCOCC4)cc23)c(-c2ccc(NC(=O)Nc3ccccc3)cc2)n1	200 nM	5 nM	10	197 nM					
CCn1cc(-c2ccnc3[nH]c(-c4ccc(CN(C)C)cc4C)cc23)c(-c2ccc(NC(=O)Nc3ccccc3)cc2)n1	16 nM	26 nM	10	42 nM					
CCNC(=O)Nc1ccc(-c2nn(CC)cc2-c2ccnc3[nH]c(-c4cccc(CN5CCCC5)c4)cc23)cc1	9 nM	1.4 nM		58 nM					
CCn1cc(-c2ccnc3[nH]c(-c4cccc(CN5CCCC5)c4)cc23)c(-c2ccc(NC(=O)N(C)C)cc2)n1	7 nM	2.1 nM		366 nM					
CCNC(=O)Nc1ccc(-c2nn(CC)cc2-c2ccnc3[nH]c(-c4ccc(CN5CCOCC5)cc4)cc23)cc1	12 nM	4.7 nM		23 nM					
CCn1cc(-c2ccnc3[nH]c(CNCCS(C)(=O)=O)cc23)c(-c2ccc(NC(=O)Nc3ccccc3)cc2)n1	11500 nM	24 nM	10	579 nM					
CCn1cc(-c2ccnc3[nH]c(-c4cccc(CN5CCCC5)c4)cc23)c(-c2ccc(NC(=O)Nc3ccccc3)cc2)n1	12 nM	11 nM	10	22 nM					
O=C(Nc1ccccc1)Nc1ccc(-c2nn(CC(F)(F)F)cc2-c2ccnc3[nH]ccc23)cc1	326 nM	16 nM		2150 nM					
CCn1cc(-c2ccnc3[nH]c(-c4cccc(CN5CCOCC5)c4)cc23)c(-c2ccc(NC(=O)Nc3ccccc3)cc2)n1	30 nM	57 nM	10	94 nM					
CCn1cc(-c2ccnc3[nH]c(CN(C)C)cc23)c(-c2ccc(NC(=O)Nc3ccccc3)cc2)n1	4390 nM	58 nM	10	1700 nM					
CCn1cc(-c2ccnc3[nH]c(CNCCN(C)C)cc23)c(-c2ccc(NC(=O)Nc3ccccc3)cc2)n1		276 nM	10	5480 nM					
CCn1cc(-c2ccnc3[nH]c(-c4ccc(CN5CCOCC5)cc4)cc23)c(-c2ccc(NC(=O)N(C)C)cc2)n1	9 nM	8.1 nM		250 nM					
CCNC(=O)Cn1cc(-c2ccnc3[nH]ccc23)c(-c2ccc(NC(=O)Nc3ccccc3)cc2)n1	> 20000 nM	64 nM		3390 nM					
